Key:
Settings in all cases: stereoisomer not certain
UniProt E9PVX1 = biological target: T1, UniProt E9PVX1
T1 sequence (whole entry): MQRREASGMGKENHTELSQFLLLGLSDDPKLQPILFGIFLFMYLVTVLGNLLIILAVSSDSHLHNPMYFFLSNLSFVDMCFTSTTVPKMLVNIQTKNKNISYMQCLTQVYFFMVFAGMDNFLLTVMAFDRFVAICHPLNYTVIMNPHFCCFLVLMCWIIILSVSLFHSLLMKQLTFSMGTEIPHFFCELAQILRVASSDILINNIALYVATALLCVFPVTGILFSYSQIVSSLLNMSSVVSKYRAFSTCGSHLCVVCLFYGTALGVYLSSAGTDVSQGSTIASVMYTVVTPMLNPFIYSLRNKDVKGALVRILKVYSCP
Summary of the method: (§1)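 Each entry records the cell line, G-protein, co-transfected protein and tags used. Methods varied with the source, often transient luciferase assays in mammalian cell lines. A receptor–molecule pair is called responsive (active) if the original authors judged its signal statistically different from baseline and non-responsive (inactive) otherwise.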

UniProt E9PZ66 = biological target: T2, UniProt E9PZ66
T2 sequence (whole entry): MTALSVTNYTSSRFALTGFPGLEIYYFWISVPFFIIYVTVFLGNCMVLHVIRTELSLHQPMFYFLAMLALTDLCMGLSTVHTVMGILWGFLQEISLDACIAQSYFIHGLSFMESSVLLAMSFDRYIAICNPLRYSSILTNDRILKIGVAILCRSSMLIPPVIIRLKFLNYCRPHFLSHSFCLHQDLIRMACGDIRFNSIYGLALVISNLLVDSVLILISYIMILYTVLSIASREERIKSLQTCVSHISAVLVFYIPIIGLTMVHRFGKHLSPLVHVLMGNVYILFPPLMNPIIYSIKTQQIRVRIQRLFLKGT
Summary of the method: as §1

UniProt E9Q4X7 = biological target: T3, UniProt E9Q4X7
T3 sequence (whole entry): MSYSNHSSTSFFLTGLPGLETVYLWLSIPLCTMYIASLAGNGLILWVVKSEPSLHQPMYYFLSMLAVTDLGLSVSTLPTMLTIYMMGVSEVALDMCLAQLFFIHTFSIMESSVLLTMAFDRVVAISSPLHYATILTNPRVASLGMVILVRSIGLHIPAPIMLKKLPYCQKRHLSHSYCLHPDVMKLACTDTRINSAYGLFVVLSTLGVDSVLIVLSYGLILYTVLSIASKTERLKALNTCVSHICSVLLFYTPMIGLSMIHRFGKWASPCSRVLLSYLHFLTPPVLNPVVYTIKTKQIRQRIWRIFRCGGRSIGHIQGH
Summary of the method: as §1

UniProt E9Q546 = biological target: T4, UniProt E9Q546
T4 sequence (whole entry): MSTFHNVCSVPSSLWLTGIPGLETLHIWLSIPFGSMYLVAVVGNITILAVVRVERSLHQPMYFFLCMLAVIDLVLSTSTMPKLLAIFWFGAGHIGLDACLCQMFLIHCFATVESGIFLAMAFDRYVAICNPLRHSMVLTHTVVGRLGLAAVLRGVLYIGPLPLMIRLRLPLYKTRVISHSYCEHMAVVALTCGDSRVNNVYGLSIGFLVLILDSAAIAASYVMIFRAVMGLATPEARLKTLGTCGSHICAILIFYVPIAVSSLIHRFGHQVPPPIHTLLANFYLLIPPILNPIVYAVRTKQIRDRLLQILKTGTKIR
Summary of the method: as §1

UniProt E9Q6Z7 = biological target: T5, UniProt E9Q6Z7
T5 sequence (whole entry): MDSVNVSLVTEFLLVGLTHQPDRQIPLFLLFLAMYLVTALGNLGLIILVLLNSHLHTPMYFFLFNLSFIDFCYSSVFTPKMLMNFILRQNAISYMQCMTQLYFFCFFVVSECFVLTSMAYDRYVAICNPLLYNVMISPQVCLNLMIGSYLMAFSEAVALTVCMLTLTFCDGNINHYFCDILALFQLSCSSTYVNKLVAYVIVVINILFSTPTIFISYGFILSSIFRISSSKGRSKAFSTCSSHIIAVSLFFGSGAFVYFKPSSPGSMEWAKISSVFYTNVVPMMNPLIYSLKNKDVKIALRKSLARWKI
Summary of the method: as §1

UniProt L7MU75 = biological target: T6, UniProt L7MU75
T6 sequence (whole entry): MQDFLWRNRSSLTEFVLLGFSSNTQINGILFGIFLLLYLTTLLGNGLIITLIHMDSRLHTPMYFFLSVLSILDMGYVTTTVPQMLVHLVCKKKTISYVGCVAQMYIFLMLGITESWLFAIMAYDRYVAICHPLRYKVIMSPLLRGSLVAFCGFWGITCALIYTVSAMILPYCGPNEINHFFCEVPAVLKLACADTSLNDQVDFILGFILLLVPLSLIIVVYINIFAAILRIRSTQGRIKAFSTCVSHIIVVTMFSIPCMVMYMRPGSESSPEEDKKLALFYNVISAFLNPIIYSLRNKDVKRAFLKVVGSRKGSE
Summary of the method: as §1

UniProt L7N210 = biological target: T7, UniProt L7N210
T7 sequence (whole entry): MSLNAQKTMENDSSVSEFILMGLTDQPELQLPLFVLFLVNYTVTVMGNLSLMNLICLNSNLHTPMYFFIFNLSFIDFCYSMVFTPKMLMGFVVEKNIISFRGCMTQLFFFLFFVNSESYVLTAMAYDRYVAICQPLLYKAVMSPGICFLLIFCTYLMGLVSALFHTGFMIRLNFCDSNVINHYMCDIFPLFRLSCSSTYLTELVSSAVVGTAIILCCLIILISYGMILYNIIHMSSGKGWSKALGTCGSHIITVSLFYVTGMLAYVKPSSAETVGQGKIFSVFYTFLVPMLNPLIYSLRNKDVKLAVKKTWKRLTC
Summary of the method: as §1

UniProt Q3KPB0 = biological target: T8, UniProt Q3KPB0
T8 sequence (whole entry): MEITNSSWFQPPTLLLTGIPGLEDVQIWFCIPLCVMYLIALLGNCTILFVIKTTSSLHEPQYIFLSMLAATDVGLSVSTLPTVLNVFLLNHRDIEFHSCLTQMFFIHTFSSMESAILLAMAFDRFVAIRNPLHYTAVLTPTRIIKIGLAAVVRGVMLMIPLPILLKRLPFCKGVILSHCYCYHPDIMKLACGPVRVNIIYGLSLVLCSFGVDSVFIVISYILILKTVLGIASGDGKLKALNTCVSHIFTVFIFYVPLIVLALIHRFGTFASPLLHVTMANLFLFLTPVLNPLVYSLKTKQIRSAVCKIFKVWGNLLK
Summary of the method: as §1

UniProt Q3U0P3 = biological target: T9, UniProt Q3U0P3
T9 sequence (whole entry): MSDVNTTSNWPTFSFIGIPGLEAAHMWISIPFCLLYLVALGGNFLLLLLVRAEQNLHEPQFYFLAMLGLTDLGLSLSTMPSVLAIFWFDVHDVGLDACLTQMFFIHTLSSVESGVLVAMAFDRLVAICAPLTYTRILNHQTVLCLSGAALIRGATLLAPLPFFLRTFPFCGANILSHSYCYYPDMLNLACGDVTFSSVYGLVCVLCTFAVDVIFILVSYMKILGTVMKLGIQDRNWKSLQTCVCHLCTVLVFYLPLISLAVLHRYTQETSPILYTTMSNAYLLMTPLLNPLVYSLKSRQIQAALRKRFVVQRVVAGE
Summary of the method: as §1

UniProt Q7TQU8 = biological target: T10, UniProt Q7TQU8
T10 sequence (whole entry): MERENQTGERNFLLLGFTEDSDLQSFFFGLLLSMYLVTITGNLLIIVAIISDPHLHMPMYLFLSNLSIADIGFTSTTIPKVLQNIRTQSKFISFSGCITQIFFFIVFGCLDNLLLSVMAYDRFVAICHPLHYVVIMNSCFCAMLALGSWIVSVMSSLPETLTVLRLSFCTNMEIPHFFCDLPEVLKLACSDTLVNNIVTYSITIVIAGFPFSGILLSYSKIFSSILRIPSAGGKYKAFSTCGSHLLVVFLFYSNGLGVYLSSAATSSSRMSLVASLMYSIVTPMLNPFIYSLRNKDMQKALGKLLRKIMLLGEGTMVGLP
Summary of the method: as §1

UniProt Q7TR79 = biological target: T11, UniProt Q7TR79
T11 sequence (whole entry): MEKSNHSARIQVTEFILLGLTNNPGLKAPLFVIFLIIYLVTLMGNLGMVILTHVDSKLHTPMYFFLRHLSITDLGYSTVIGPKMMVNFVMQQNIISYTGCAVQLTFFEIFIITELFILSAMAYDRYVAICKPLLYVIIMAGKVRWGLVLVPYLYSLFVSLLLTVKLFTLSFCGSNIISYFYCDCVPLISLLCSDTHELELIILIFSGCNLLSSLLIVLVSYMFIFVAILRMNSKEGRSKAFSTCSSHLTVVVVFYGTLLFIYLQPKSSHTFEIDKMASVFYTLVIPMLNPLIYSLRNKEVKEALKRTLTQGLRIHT
Summary of the method: as §1

UniProt B2RVX8 = biological target: T12, UniProt B2RVX8
T12 sequence (whole entry): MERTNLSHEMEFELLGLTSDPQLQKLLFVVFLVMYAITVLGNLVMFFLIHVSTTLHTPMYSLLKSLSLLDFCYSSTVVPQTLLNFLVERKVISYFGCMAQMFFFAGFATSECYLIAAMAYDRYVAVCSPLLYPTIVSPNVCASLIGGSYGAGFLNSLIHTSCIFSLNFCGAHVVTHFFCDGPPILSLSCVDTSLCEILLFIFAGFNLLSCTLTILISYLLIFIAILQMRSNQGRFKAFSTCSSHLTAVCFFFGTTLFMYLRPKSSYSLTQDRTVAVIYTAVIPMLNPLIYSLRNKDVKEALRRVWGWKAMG
Summary of the method: as §1

UniProt K7N609 = biological target: T13, UniProt K7N609
T13 sequence (whole entry): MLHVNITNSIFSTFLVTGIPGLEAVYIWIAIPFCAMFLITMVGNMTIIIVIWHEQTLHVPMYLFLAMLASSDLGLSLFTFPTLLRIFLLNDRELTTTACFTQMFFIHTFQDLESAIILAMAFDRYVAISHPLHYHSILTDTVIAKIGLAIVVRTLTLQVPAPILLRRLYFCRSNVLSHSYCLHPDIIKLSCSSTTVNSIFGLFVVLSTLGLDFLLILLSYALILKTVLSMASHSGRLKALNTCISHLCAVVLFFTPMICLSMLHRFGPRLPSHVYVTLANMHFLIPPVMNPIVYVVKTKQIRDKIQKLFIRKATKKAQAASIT
Summary of the method: as §1

UniProt Q7TQV4 = biological target: T14, UniProt Q7TQV4
T14 sequence (whole entry): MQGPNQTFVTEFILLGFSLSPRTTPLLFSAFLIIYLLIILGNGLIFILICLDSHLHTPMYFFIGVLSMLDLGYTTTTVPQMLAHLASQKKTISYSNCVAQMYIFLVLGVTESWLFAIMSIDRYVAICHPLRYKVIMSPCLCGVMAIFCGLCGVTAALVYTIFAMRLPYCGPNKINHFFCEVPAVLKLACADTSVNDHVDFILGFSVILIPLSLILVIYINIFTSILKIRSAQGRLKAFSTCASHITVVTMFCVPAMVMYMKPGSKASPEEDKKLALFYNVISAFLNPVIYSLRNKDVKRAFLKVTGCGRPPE
Summary of the method: as §1

UniProt Q7TR71 = biological target: T15, UniProt Q7TR71
T15 sequence (whole entry): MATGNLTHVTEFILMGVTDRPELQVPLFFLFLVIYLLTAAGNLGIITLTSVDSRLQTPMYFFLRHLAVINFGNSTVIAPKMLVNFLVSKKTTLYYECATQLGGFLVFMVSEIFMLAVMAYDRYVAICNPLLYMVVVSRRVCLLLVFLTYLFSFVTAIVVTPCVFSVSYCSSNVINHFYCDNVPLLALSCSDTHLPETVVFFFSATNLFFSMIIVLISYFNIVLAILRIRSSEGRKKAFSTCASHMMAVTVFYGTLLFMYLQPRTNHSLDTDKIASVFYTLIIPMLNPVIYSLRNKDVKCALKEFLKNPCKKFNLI
Summary of the method: as §1

UniProt Q7TRA3 = biological target: T16, UniProt Q7TRA3
T16 sequence (whole entry): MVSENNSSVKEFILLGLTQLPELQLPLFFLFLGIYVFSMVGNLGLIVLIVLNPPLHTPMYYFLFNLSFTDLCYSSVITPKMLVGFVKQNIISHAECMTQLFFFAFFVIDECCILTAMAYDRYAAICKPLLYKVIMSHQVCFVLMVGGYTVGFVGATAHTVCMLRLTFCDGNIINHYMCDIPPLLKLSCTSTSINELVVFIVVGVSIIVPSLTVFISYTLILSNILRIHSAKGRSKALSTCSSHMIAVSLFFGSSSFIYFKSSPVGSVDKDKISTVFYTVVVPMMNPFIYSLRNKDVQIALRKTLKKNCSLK
Summary of the method: as §1

UniProt Q7TRE4 = biological target: T17, UniProt Q7TRE4
T17 sequence (whole entry): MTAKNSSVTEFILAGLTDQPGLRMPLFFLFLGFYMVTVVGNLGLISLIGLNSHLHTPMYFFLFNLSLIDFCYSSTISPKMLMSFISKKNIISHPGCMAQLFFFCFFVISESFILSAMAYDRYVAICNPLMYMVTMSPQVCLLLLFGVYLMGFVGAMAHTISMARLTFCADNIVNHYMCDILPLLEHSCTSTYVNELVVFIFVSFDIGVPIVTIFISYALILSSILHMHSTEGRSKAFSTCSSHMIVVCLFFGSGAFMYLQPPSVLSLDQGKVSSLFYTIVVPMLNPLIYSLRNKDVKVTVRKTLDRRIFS
Summary of the method: as §1

Measured: odorant receptor agonist call

CC(C=O)Cc1ccc2c(c1)OCO2 (centres undefined)
active: UniProt L7N210
not listed: UniProt B2RVX8 | UniProt K7N609 | UniProt Q7TQV4 | UniProt Q7TR71 | UniProt Q7TRA3 | UniProt Q7TRE4
inactive: all other assays above

O=Cc1ccccc1
not listed: UniProt L7MU75 | UniProt B2RVX8 | UniProt K7N609 | UniProt Q7TQV4 | UniProt Q7TR71 | UniProt Q7TRA3 | UniProt Q7TRE4
inactive: all other assays above

CCC1CCC(=O)O1 (centres undefined)
inactive: UniProt B2RVX8 | UniProt E9Q546 | UniProt K7N609 | UniProt L7MU75 | UniProt L7N210 | UniProt Q7TRA3 | UniProt Q7TRE4
active: UniProt Q7TQV4 | UniProt Q7TR71

C=CCc1ccccc1
inactive: UniProt B2RVX8 | UniProt E9Q546 | UniProt K7N609 | UniProt L7N210 | UniProt Q7TQV4 | UniProt Q7TR71 | UniProt Q7TRA3 | UniProt Q7TRE4

CCCCC(Br)C(=O)O (centres undefined)
active: UniProt L7N210
not listed: UniProt B2RVX8 | UniProt K7N609 | UniProt Q7TQV4 | UniProt Q7TR71 | UniProt Q7TRA3 | UniProt Q7TRE4
inactive: all other assays above

— the M2OR odorant receptor database
